Experimental data reported in ChEMBL document CHEMBL3393029, “Preactivated oxazaphosphorines designed for isophosphoramide mustard delivery as bulk form or nanoassemblies: synthesis and proof of concept” (J Med Chem, 2015).

Legend:
[1] = test system: KB; experiment: Cytotoxicity against human KB cells; assay type: functional, cell-based
Method in brief: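 KB3.1 was one of 12 human lines tested with nano-assembly formulations. Cells were seeded, then exposed after 24 h to 0.1–200 µM in DMEM or RPMI with 10% FBS at 37 °C and 5% CO2 for 72 h. MTS was read at 490 nm after 2–5 h. Six replicates per concentration; IC50 relative to untreated cells.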

[2] = test system: Plasma; experiment: Drug metabolism in mouse plasma assessed as 4-HO-IFO level measured after 2 to 24 hrs by HPLC-MS/MS method; assay type: ADME, cell-free
Method in brief: (§1)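 Prodrugs, from acetonitrile stocks as bulk form or nano-assemblies, were incubated in mouse plasma at 37 °C for up to 24 h. 4-HO-IFO was trapped as its semicarbazone with semicarbazide (2 M in pH 7.4 buffer). It was quantified alongside the parent by isocratic C18 HPLC-ESI(+)-MS/MS with MRM, using hexamethyl phosphoramide as internal standard, over 50–5000 ng/mL. Results are given in ng/mL.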

[3] = test system: Plasma; experiment: Drug metabolism in mouse plasma assessed as 4-HO-IFO level measured after 2 hrs by HPLC-MS/MS method; assay type: ADME, cell-free; method in brief: as §1
[4] = test system: Plasma; experiment: Drug metabolism in mouse plasma assessed as 4-HO-IFO release measured after 0.5 hrs by HPLC-MS/MS method; assay type: ADME, cell-free; method in brief: as §1
[5] = test system: A673; experiment: Cytotoxicity against human A673 cells after 96 hrs by MTS assay; assay type: functional, cell-based; conditions: A673, 96 h
Method in brief: (§2)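 Human Ewing sarcoma A673 and rhabdomyosarcoma RMS-1 cells were grown in DMEM or RPMI with 10% FCS, penicillin and streptomycin at 37 °C under 5% CO2. […] MTS was then added for 2–5 h and absorbance read at 490 nm. Six replicates per concentration; IC50 versus untreated cells.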

[6] = Cytotoxicity against human RMS1 cells after 96 hrs by MTS assay; assay type: functional, cell-based; conditions: RMS1, 96 h; method in brief: as §2
[7] = test system: Plasma; experiment: Drug metabolism in mouse plasma assessed as 4-HO-IFO level measured after 6 hrs by HPLC-MS/MS method; assay type: ADME, cell-free; method in brief: as §1
[8] = test system: A673; experiment: Cytotoxicity against human A673 cells after 72 hrs by MTS assay; assay type: functional, cell-based; conditions: A673, 72 h; method in brief: as §2
[9] = Cytotoxicity against human RMS1 cells after 72 hrs by MTS assay; assay type: functional, cell-based; conditions: RMS1, 72 h; method in brief: as §2
[10] = test system: Plasma; experiment: Drug metabolism in mouse plasma assessed as 4-HO-IFO release measured after 2 hrs by HPLC-MS/MS method; assay type: ADME, cell-free; method in brief: as §1
[11] = test system: Plasma; experiment: Drug metabolism in mouse plasma assessed as 4-HO-IFO release measured after 4 hrs by HPLC-MS/MS method; assay type: ADME, cell-free; method in brief: as §1

| SMILES | Stability [2] | Drug metabolism [3] | IC50 [8] [µM] | IC50 [9] [µM] | also measured |
| --- | --- | --- | --- | --- | --- |
| CO[C@@H]1CCOP(=O)(NCCCl)N1CCCl (some centres not stated) | – | – | – | – | IC50 [1]: 20 µM |
| CO[C@H]1CCOP(=O)(NCCCl)N1CCCl (some centres not stated) | – | – | – | – | IC50 [1]: 22 µM |
| CC(C)CCCC(C)CCOC1CCOP(=O)(NCCCl)N1CCCl (configuration not stated) | Stable | metabolite_detected | – | – | Drug metabolism [4]: 200 ng/mL; IC50 [5]: 24.5 µM; IC50 [6]: 11.3 µM |
| COC1CCOP(=O)(NCCCl)N1CCCl (mixture of isomers) | – | metabolite_detected | 1.5 | 3.8 | Drug metabolism [7]: metabolite_detected; Drug metabolism [10]: 1250 ng/mL |
| CCCCCOC1CCOP(=O)(NCCCl)N1CCCl (mixture of isomers) | – | – | 17.7 | 5.3 | – |
| CC(C)=CCC/C(C)=C/COC1CCOP(=O)(NCCCl)N1CCCl (mixture of isomers) | Stable | metabolite_detected | 25.3 | 9.3 | Drug metabolism [11]: 350 ng/mL |
| CC(C)=CCC/C(C)=C/CC/C(C)=C/COC1CCOP(=O)(NCCCl)N1CCCl (mixture of isomers) | Stable | metabolite_detected | – | – | Drug metabolism [4]: 700 ng/mL |
